According to ChEMBL document CHEMBL3046036, “Bioactivity of the fungal metabolite (8R,16R)-(-)-pyrenophorin on graminaceous plants” (J Agric Food Chem, 2005):

Experiments:
Conditions in all cases: in vivo
Hordeum vulgare = experiment: Effect on chlorophyll content in Hordeum vulgare (barley) assessed as chlorophyll dissipation rate at 20 degC and 12 hr photoperiod at 320 uM relative to control; format: ADME, organism-based
How it was run: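 Leaf sections were treated with 320 µM metabolite and incubated in the dark at 20 °C, with 16 tubes per treatment. Every 12 h, segments from one tube were split into four tubes and extracted in DMSO at 65 °C for 30 min. Extracts were read at A665, tissue was dried at 105 °C and weighed, and chlorophyll was expressed as A665 per g dry weight.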

Avena sativa = experiment: Effect on chlorophyll content in Avena sativa assessed as chlorophyll dissipation rate at 20 degC in the dark at 320 uM relative to control
Triticum aestivum = experiment: Effect on chlorophyll content in Triticum aestivum (wheat) assessed as chlorophyll dissipation rate at 20 degC in the dark at 320 uM relative to control
Avena sterilis = experiment: Effect on chlorophyll content in Avena sterilis assessed as chlorophyll dissipation rate at 20 degC in the dark at 320 uM relative to control
Avena fatua = experiment: Effect on chlorophyll content in Avena fatua assessed as chlorophyll dissipation rate at 20 degC in the dark at 320 uM relative to control

Measured: Activity

C[C@@H]1CC[C@H](O)/C=C/C(=O)O[C@H](C)CC[C@H](O)/C=C/C(=O)O1 [(5S,8R,13S,16R)-(-)-PYRENOPHOROL]
Non-toxic: all assays above
